According to ChEMBL document CHEMBL2021764, “2-Aminothiophenes as building blocks in heterocyclic synthesis: synthesis and antimicrobial evaluation of a new class of pyrido[1,2-a]thieno[3,2-e]pyrimidine, quinoline and pyridin-2-one derivatives” (2012):

Key:
Format in all cases: functional
[1] = test system: Escherichia coli; assay: Antibacterial activity against Escherichia coli 124300 at 1 mg/ml after 24 hrs by agar-well diffusion technique; conditions: Escherichia coli, 124300, 24 h; read-out: DIZ
Method in brief: (§1)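 Each bacterial strain (0.1 ml) was spread on nutrient agar, and 4 mm wells were cut with a sterile cork borer. Wells were loaded with test chemical at a final 1 mg ml^-1, then incubated at 37 °C for 24 h. Inhibition zone diameters around the wells were measured, averaged over 3 replicas.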

[2] = test system: Serratia marcescens; assay: Antibacterial activity against Serratia marcescens 155449 at 1 mg/ml after 24 hrs by agar-well diffusion technique; conditions: Serratia marcescens, 155449, 24 h; read-out: DIZ; method in brief: as §1
[3] = test system: Pseudomonas aeruginosa; assay: Antibacterial activity against Pseudomonas aeruginosa 155250A at 1 mg/ml after 24 hrs by agar-well diffusion technique; conditions: read-out: DIZ; method in brief: as §1
[4] = test system: Candida albicans; assay: Antifungal activity against Candida albicans 155965 at 1 mg/ml after 48 hrs by agar-well diffusion technique; conditions: Candida albicans, 155965, 48 h; read-out: DIZ
Method in brief: (§2)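 Yeast (0.1 ml) was spread on potato dextrose agar, and 4 mm wells were cut with a sterile cork borer. Wells were loaded with test chemical at a final 1 mg ml^-1, then incubated at 25 °C for 48 h. Inhibition zones around the wells were measured, averaged over 3 replicas.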

[5] = test system: Bacillus subtilis; assay: Antibacterial activity against Bacillus subtilis 154921 at 1 mg/ml after 24 hrs by agar-well diffusion technique; conditions: Bacillus subtilis, 154921, 24 h; read-out: DIZ; method in brief: as §1
[6] = test system: Saccharomyces cerevisiae; assay: Antifungal activity against Saccharomyces cerevisiae 156250 at 1 mg/ml after 48 hrs by agar-well diffusion technique; conditions: Saccharomyces cerevisiae, 156250, 48 h; read-out: DIZ; method in brief: as §2
[7] = test system: Staphylococcus aureus; assay: Antibacterial activity against Staphylococcus aureus 155554A at 1 mg/ml after 24 hrs by agar-well diffusion technique; conditions: read-out: DIZ; method in brief: as §1

How did the zone of inhibition at 1000 µg/mL [1] turn out when `COc1ccc(-c2c(C#N)c(=N)n3c([nH]c(=O)c4c(-c5ccccc5)csc43)c2C#N)cc1` was run?
The zone of inhibition at 1000 µg/mL was 3.3 mm.

And the zone of inhibition at 1000 µg/mL [2]?
The zone of inhibition at 1000 µg/mL was 2 mm.

What about the zone of inhibition at 1000 µg/mL [3] of the same molecule?
The zone of inhibition at 1000 µg/mL was 14 mm.

And the zone of inhibition at 1000 µg/mL [4]?
Its zone of inhibition at 1000 µg/mL is 0 mm.

And the zone of inhibition at 1000 µg/mL [5]?
The zone of inhibition at 1000 µg/mL was 2 mm.

What about the zone of inhibition at 1000 µg/mL [6] of the same molecule?
The zone of inhibition at 1000 µg/mL was 0 mm.

And the zone of inhibition at 1000 µg/mL [7]?
Its zone of inhibition at 1000 µg/mL is 0 mm.

How did the zone of inhibition at 1000 µg/mL [1] turn out when `N#Cc1c(-c2ccccc2)csc1N` was run?
The zone of inhibition at 1000 µg/mL was 10.6 mm.

And the zone of inhibition at 1000 µg/mL [2]?
The zone of inhibition at 1000 µg/mL was 11.3 mm.

And the zone of inhibition at 1000 µg/mL [3]?
The zone of inhibition at 1000 µg/mL was 10.6 mm.

And the zone of inhibition at 1000 µg/mL [4]?
The zone of inhibition at 1000 µg/mL was 18 mm.

And the zone of inhibition at 1000 µg/mL [5]?
Its zone of inhibition at 1000 µg/mL is 14.6 mm.

And the zone of inhibition at 1000 µg/mL [6]?
Its zone of inhibition at 1000 µg/mL is 16 mm.

What about the zone of inhibition at 1000 µg/mL [7] of the same molecule?
The zone of inhibition at 1000 µg/mL was 21 mm.

Which results are given for `N#Cc1c(-c2ccc(Cl)cc2)csc1N`?
zone of inhibition at 1000 µg/mL [1]: 4 mm; zone of inhibition at 1000 µg/mL [2]: 0 mm; zone of inhibition at 1000 µg/mL [3]: 5 mm; zone of inhibition at 1000 µg/mL [4]: 2.6 mm; zone of inhibition at 1000 µg/mL [5]: 11 mm; zone of inhibition at 1000 µg/mL [6]: 7 mm; zone of inhibition at 1000 µg/mL [7]: 6.6 mm

`CN(C)/C=C(\C#N)C(=O)Nc1scc(-c2ccccc2)c1C#N` was tested. Which zone of inhibition at 1000 µg/mL [1] did it give?
The zone of inhibition at 1000 µg/mL was 4 mm.

And the zone of inhibition at 1000 µg/mL [2]?
Its zone of inhibition at 1000 µg/mL is 3.3 mm.

What about the zone of inhibition at 1000 µg/mL [3] of the same molecule?
Its zone of inhibition at 1000 µg/mL is 10.8 mm.

What about the zone of inhibition at 1000 µg/mL [4] of the same molecule?
Its zone of inhibition at 1000 µg/mL is 4 mm.

And the zone of inhibition at 1000 µg/mL [5]?
The zone of inhibition at 1000 µg/mL was 1.6 mm.

What about the zone of inhibition at 1000 µg/mL [6] of the same molecule?
The zone of inhibition at 1000 µg/mL was 1.3 mm.

What about the zone of inhibition at 1000 µg/mL [7] of the same molecule?
The zone of inhibition at 1000 µg/mL was 0 mm.

With `N#Cc1c(-c2cccs2)c(C#N)c2[nH]c(=O)c3c(-c4ccccc4)csc3n2c1=N` as the molecule, how does the zone of inhibition at 1000 µg/mL [1] read?
Its zone of inhibition at 1000 µg/mL is 4 mm.

What about the zone of inhibition at 1000 µg/mL [2] of the same molecule?
Its zone of inhibition at 1000 µg/mL is 0 mm.

What about the zone of inhibition at 1000 µg/mL [3] of the same molecule?
Its zone of inhibition at 1000 µg/mL is 11.3 mm.

What about the zone of inhibition at 1000 µg/mL [4] of the same molecule?
The zone of inhibition at 1000 µg/mL was 0 mm.

What about the zone of inhibition at 1000 µg/mL [5] of the same molecule?
Its zone of inhibition at 1000 µg/mL is 3.3 mm.

And the zone of inhibition at 1000 µg/mL [6]?
The zone of inhibition at 1000 µg/mL was 0 mm.

What about the zone of inhibition at 1000 µg/mL [7] of the same molecule?
Its zone of inhibition at 1000 µg/mL is 0 mm.

`COc1ccc(-c2c(C#N)c(=N)n3c([nH]c(=O)c4c(-c5ccc(Cl)cc5)csc43)c2C#N)cc1` was tested. Which zone of inhibition at 1000 µg/mL [1] did it give?
The zone of inhibition at 1000 µg/mL was 4 mm.

And the zone of inhibition at 1000 µg/mL [2]?
Its zone of inhibition at 1000 µg/mL is 4 mm.

What about the zone of inhibition at 1000 µg/mL [3] of the same molecule?
Its zone of inhibition at 1000 µg/mL is 13.1 mm.

What about the zone of inhibition at 1000 µg/mL [4] of the same molecule?
The zone of inhibition at 1000 µg/mL was 0 mm.

And the zone of inhibition at 1000 µg/mL [5]?
The zone of inhibition at 1000 µg/mL was 2 mm.

What about the zone of inhibition at 1000 µg/mL [6] of the same molecule?
The zone of inhibition at 1000 µg/mL was 0 mm.

And the zone of inhibition at 1000 µg/mL [7]?
The zone of inhibition at 1000 µg/mL was 0 mm.

Which zone of inhibition at 1000 µg/mL [1] does the source give for `N#Cc1c(-c2cccs2)c(C#N)c2[nH]c(=O)c3c(-c4ccc(Cl)cc4)csc3n2c1=N` here?
Its zone of inhibition at 1000 µg/mL is 4 mm.

And the zone of inhibition at 1000 µg/mL [2]?
The zone of inhibition at 1000 µg/mL was 2.6 mm.

And the zone of inhibition at 1000 µg/mL [3]?
Its zone of inhibition at 1000 µg/mL is 10.6 mm.

What about the zone of inhibition at 1000 µg/mL [4] of the same molecule?
The zone of inhibition at 1000 µg/mL was 12 mm.

And the zone of inhibition at 1000 µg/mL [5]?
The zone of inhibition at 1000 µg/mL was 2 mm.

What about the zone of inhibition at 1000 µg/mL [6] of the same molecule?
Its zone of inhibition at 1000 µg/mL is 0 mm.

What about the zone of inhibition at 1000 µg/mL [7] of the same molecule?
Its zone of inhibition at 1000 µg/mL is 0 mm.

For `N#Cc1cc(C#N)c2[nH]c(=O)c3c(-c4ccccc4)csc3n2c1=N`, which zone of inhibition at 1000 µg/mL [1] is on record?
The zone of inhibition at 1000 µg/mL was 4 mm.

What about the zone of inhibition at 1000 µg/mL [2] of the same molecule?
Its zone of inhibition at 1000 µg/mL is 6.6 mm.

And the zone of inhibition at 1000 µg/mL [3]?
The zone of inhibition at 1000 µg/mL was 9 mm.

What about the zone of inhibition at 1000 µg/mL [4] of the same molecule?
The zone of inhibition at 1000 µg/mL was 2.6 mm.

What about the zone of inhibition at 1000 µg/mL [5] of the same molecule?
Its zone of inhibition at 1000 µg/mL is 2 mm.

And the zone of inhibition at 1000 µg/mL [6]?
Its zone of inhibition at 1000 µg/mL is 1.3 mm.

And the zone of inhibition at 1000 µg/mL [7]?
Its zone of inhibition at 1000 µg/mL is 0 mm.

What does the source list for `N#Cc1cc(C#N)c2[nH]c(=O)c3c(-c4ccc(Cl)cc4)csc3n2c1=N`?
zone of inhibition at 1000 µg/mL [1]: 2 mm; zone of inhibition at 1000 µg/mL [2]: 3.3 mm; zone of inhibition at 1000 µg/mL [3]: 8 mm; zone of inhibition at 1000 µg/mL [4]: 0 mm; zone of inhibition at 1000 µg/mL [5]: 6 mm; zone of inhibition at 1000 µg/mL [6]: 0 mm; zone of inhibition at 1000 µg/mL [7]: 2.6 mm

`N#Cc1c(-c2ccc(Cl)cc2)csc1NC(=O)c1cc2ccccc2[nH]c1=O` was tested. Which zone of inhibition at 1000 µg/mL [1] did it give?
Its zone of inhibition at 1000 µg/mL is 8 mm.

And the zone of inhibition at 1000 µg/mL [3]?
The zone of inhibition at 1000 µg/mL was 11 mm.

What about the zone of inhibition at 1000 µg/mL [5] of the same molecule?
Its zone of inhibition at 1000 µg/mL is 10.5 mm.

What about the zone of inhibition at 1000 µg/mL [7] of the same molecule?
The zone of inhibition at 1000 µg/mL was 8 mm.

How did the zone of inhibition at 1000 µg/mL [1] turn out when `CCOC(=O)c1sc(NC(=O)CC#N)c(C#N)c1C` was run?
Its zone of inhibition at 1000 µg/mL is 7 mm.

And the zone of inhibition at 1000 µg/mL [4]?
Its zone of inhibition at 1000 µg/mL is 0 mm.

What about the zone of inhibition at 1000 µg/mL [5] of the same molecule?
Its zone of inhibition at 1000 µg/mL is 7 mm.

What about the zone of inhibition at 1000 µg/mL [6] of the same molecule?
The zone of inhibition at 1000 µg/mL was 0 mm.

How did the zone of inhibition at 1000 µg/mL [1] turn out when `N#Cc1c(-c2ccc([N+](=O)[O-])cc2)c(C#N)c2[nH]c(=O)c3c(-c4ccccc4)csc3n2c1=N` was run?
Its zone of inhibition at 1000 µg/mL is 4 mm.

What about the zone of inhibition at 1000 µg/mL [2] of the same molecule?
The zone of inhibition at 1000 µg/mL was 4.6 mm.

What about the zone of inhibition at 1000 µg/mL [4] of the same molecule?
The zone of inhibition at 1000 µg/mL was 0 mm.

What about the zone of inhibition at 1000 µg/mL [5] of the same molecule?
The zone of inhibition at 1000 µg/mL was 2 mm.

And the zone of inhibition at 1000 µg/mL [6]?
Its zone of inhibition at 1000 µg/mL is 0 mm.

What about the zone of inhibition at 1000 µg/mL [7] of the same molecule?
Its zone of inhibition at 1000 µg/mL is 0 mm.

Which zone of inhibition at 1000 µg/mL [1] does the source give for `N#Cc1c(-c2ccc(Cl)cc2)c(C#N)c2[nH]c(=O)c3c(-c4ccccc4)csc3n2c1=N` here?
The zone of inhibition at 1000 µg/mL was 4.6 mm.

And the zone of inhibition at 1000 µg/mL [2]?
The zone of inhibition at 1000 µg/mL was 3.3 mm.

And the zone of inhibition at 1000 µg/mL [4]?
Its zone of inhibition at 1000 µg/mL is 0 mm.

And the zone of inhibition at 1000 µg/mL [5]?
The zone of inhibition at 1000 µg/mL was 1.6 mm.

And the zone of inhibition at 1000 µg/mL [6]?
Its zone of inhibition at 1000 µg/mL is 1.3 mm.

And the zone of inhibition at 1000 µg/mL [7]?
The zone of inhibition at 1000 µg/mL was 0 mm.
